Screening results as filed in PubChem.
In the library only some 2.7% were active in any assay of this set; here they are far more common.
BB579 growth dn = chemicals that inhibit yeast BB579 growth in restrictive medium (lifespan-shortening candidates). S. cerevisiae BB579 growth, OD615, 48 h. inhibition, % at 10 µM. actives 0.51% (n = 140,000). AID 804;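 active = inhibition above a set limit, 3 SD over the mean compound inhibition, cut at about 44% in these data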
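Detection: OD615 turbidity measurement; Material: Saccharomyces cerevisiae DeaD strain BB579, replicative lifespan model yeast; Timing: 48 h exposure, 30 °C; Doses: single 10 µM dose; Medium: CSMM-D restrictive synthetic medium containing dextrose (glucose); Controls: amphotericin B at 10 µg/mL as positive control.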
Phagocytosis inh = macrophage phagocytosis inhibition; J774A.1 macrophage IgG-bead phagocytosis, imaging; inhibition, % at 5 µM; actives 0.07% (n = 110,000);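 active = inhibition above the mean of the plate negative controls plus 5 SD, cut at about 13% in these data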;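 note: phagocytic index as fraction of beads internalized from green versus red external bead signal; plate controls were DMSO negative control for no effect and cytochalasin-D positive control for full effect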
RAM inhibit = yeast RAM network inhibition | S. cerevisiae dse1pr::URA3 reporter, 5-FOA growth OD615, 2 d; analog-sensitive cbk1-as2 kinase mutant strain | inhibition, % at 50 µM | actives 1.8% (n = 190,000);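 active = inhibition above a set limit, 3 SD over mean compound inhibition, cut at about 8.4% in these data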;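 note: 0% = DMSO-only wells with no growth and 100% = 10 µM 1-NA-PP1 full growth; inhibition rescues growth on 5-FOA so higher OD means more RAM inhibition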
Yeast life ext = yeast lifespan extension. S. cerevisiae growth with nicotinamide, OD615; deaD strain in restrictive glucose medium. inhibition of the nicotinamide effect, % at 10 µM. actives 0.68% (n = 130,000);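 active = inhibition above a set limit, placed 3 SD over the median of all compounds, cut at about 26% in these data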;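 note: 0% = nicotinamide-treated wells and 100% = cells grown without nicotinamide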
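assay system = DeaD-strain S. cerevisiae | measured by = absorbance at 615 nm | probe or stimulus = nicotinamide 1.5 mM | buffer or medium = CSMM-D glucose medium, restrictive | times = 48 h at 30 °C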
An asterisk follows results filed as active; / = no result shown; [ ] = dose if it differs, or a comment.

SMILES	BB579 growth dn	Phagocytosis inh	RAM inhibit	Yeast life ext
O=C(OCc1ccc(F)cc1)c1ccc2c(c1)-c1ccccc1C2=O	-61.1	-0.5	10.5*	-15.4
O=C(c1ccco1)N(Cc1ccc([N+](=O)[O-])cc1)c1ccc(Br)cc1	-36.9	/	8.4*	3.5
COC(=O)CN(C(=O)CSc1nnc(-c2cccc(OC)c2)o1)c1ccc(OC)cc1	-71.9	-0.5	11.1*	8.7
CCOC(=O)c1c(CSc2cccs2)n(C)c2cc(Br)c(O)c(CN(C)C)c12	/	/	1.3	/
NS(=O)(=O)c1ccc(NC(=S)NC(=O)c2ccc3c(c2)OCO3)cc1	/	/	3.9	/
O=C(c1ccco1)N(CCC(c1ccccc1)c1ccco1)Cc1ccccc1 (configuration not stated)	-28.7	/	11.0*	8.7
CC(=O)Nc1ccc2nc(-c3ccccc3)cn2c1	-25.7	-4.5	1.6	3.8
CSC(=NC#N)N1CCN(c2ccc([N+](=O)[O-])cc2)CC1	/	/	2.1	/
Cc1ccc(NCC(O)C(O)C(O)CO)cc1C (configuration not stated)	-24.1	-0.9	0.4	-9.4
COc1cccc(-c2cc(C(=O)Nc3nc4ccccc4s3)c3ccccc3n2)c1	-35.2	-2.3	3.8	-9.0
O=C(Nc1ccc(CN2CCCCC2)cc1)Nc1ccc(Br)cc1Cl	/	/	1.7	/
Cc1[nH]c2ccccc2c1N=Nc1ccccc1C(=O)O	-67.6	1.0	9.8*	3.5
C/C(CCc1ccc2c(c1)OCO2)=N\N=C(/N)SC1CC(=O)N(c2ccccc2F)C1=O (configuration not stated)	3.8	/	1.5	-6.3
CC(NC(=O)/C(C#N)=C/c1ccc(Cl)c([N+](=O)[O-])c1)c1ccccc1 (configuration not stated)	46.3*	/	4.5	5.4
CCC(=NCc1ccc(Cl)c(Cl)c1)c1nc(-c2ccco2)oc1O	-43.2	-4.3	10.6*	-6.0
Cc1nc2nc(SCC(=O)O)nn2c(C)c1Cc1ccccc1Cl	/	/	1.4	/
CCc1nc(-c2ccc(-c3ccc(OC)cc3)nc2OC)no1	-20.7	/	1.6	-9.7
COc1ccc(OC)c(-c2csc(N(CC3CCCO3)C(=O)C3CCCCC3)n2)c1 (configuration not stated)	/	/	5.6	/
Cc1cc(C(=O)COC(=O)c2ccc(O)cc2)c(C)n1Cc1ccco1	-69.0	-9.0	6.2	21.4
COC(=O)c1cc([N+](=O)[O-])c(-n2ccnc2)c([N+](=O)[O-])c1	-23.5	/	0.5	4.8
CCOc1ccc(C(=O)SC2=NCCS2)cc1	-47.9	1.8	0.3	52.5*
O=C(CSc1nnc(NCc2ccccc2)s1)N1CCOCC1	-40.6	4.0	0.9	5.0
COc1ccc(OC)c(NC(=S)N2CCN(C/C=C/c3ccccc3)CC2)c1	-37.3	/	-1.5	43.0*
Oc1ccccc1C=NCC(O)c1ccccc1 (configuration not stated)	-25.1	-2.9	0.3	4.0
COc1ccccc1OCCCc1c(C)n[nH]c1C	99.6*	0.1	-0.9	-30.1
SMILES	BB579 growth dn	Phagocytosis inh	RAM inhibit	Yeast life ext
O=C1CC(c2ccccc2)CC(O)=C1C=NCCN1CCN(C(=O)Nc2ccccc2)CC1 (configuration not stated)	-51.6	-2.1	0.9	91.5*
COc1ccc(CN2CCC(CO)(Cc3cccc(C(F)(F)F)c3)CC2)cc1Cn1cccn1	/	/	2.9	/
CCOc1ccc(N(CC(=O)NC2CCCC(C)C2C)S(=O)(=O)c2c(C)noc2C)cc1 (configuration not stated)	-6.0	-0.1	2.1	3.3
CCC(=O)N1CCN(CCN=CC2=C(O)CC(c3cccs3)CC2=O)CC1 (configuration not stated)	-28.1	1.1	0.9	52.9*
COc1ccc([C@H]2[C@H](C(=O)C(C)(C)C)N3N=Cc4ccccc4C3C23C(=O)OC(C)(C)OC3=O)cc1 (some centres not stated)	7.1	-4.7	2.5	36.2*
Oc1ccc(CN2CCCCC2)c2cccnc12	45.0*	/	-1.2	/
O=C(OCc1cccc([N+](=O)[O-])c1)c1ccc2ccccc2n1	/	/	9.6*	/
N#CC(C#N)=CC1=C2OC(c3ccccc3)=CC(c3ccccc3)=C2CCC1	-60.9	-0.1	10.0*	-0.3
O=C(Cc1nc2ccccc2[nH]c1=O)c1ccccc1	/	/	0.9	/
CN(C)c1nc(OCCOC(=O)COc2ccc(Cl)cc2Cl)nc(N(C)C)n1	-46.8	-1.2	0.9	-2.0
COc1ccccc1NC(=O)Cc1noc(CSc2cccc[n+]2[O-])n1	95.0*	/	2.3	-14.8
Cc1onc(-c2c(F)cccc2Cl)c1C(=O)NCC1COc2ccccc2O1 (configuration not stated)	-33.6	16.2*[artifact]	0.6	-2.7
O=C1C2CCCN2C(=O)N1CCCCN1CCN(c2cccc(Cl)c2)CC1 (configuration not stated)	-7.1	-3.6	0.1	6.0
Cc1cc(C)cc(-c2nnc(SCc3ccc(C(=O)O)cc3)o2)c1	/	/	4.8	/
COc1ccc(-n2nnnc2SCC(=O)c2cc3ccccc3o2)cc1	-42.3	0.0	8.5*	-16.5
CCC(=O)N(Cc1ccco1)c1nc(C(=O)Nc2ccc(Cl)cc2)c(C)s1	-16.6	-5.5	4.5	6.4
Cn1nc(C(F)(F)F)c(/C=N/OC(=O)c2ccccc2)c1Sc1ccc(Cl)cc1	-53.5	0.2	10.4*	-10.6
CCOC(=O)C1Cc2cc3c(cc2C1=O)CC(C(=O)OCC)C3=O (configuration not stated)	-9.9	-0.7	-0.6	50.8*
Cc1noc(C)c1COc1cccc(C(=O)OCCOc2ccc(F)cc2)c1	-17.1	-1.5	8.7*	-8.3
Cc1nc(SCc2ccc([N+](=O)[O-])cc2)nc2ccccc12	1.8	-0.1	9.5*	-12.7
COc1cc(-c2nnc(-c3cc(OC)c(OC)c(OC)c3)o2)cc(OC)c1OC	-35.2	/	5.2	/
COc1ccccc1N1C(C)=CC(=C(C#N)c2nc3ccccc3s2)C=C1C	-24.4	-3.0	8.5*	6.2
COc1cc(NC(=S)NCCC(c2ccccc2)c2ccccc2)cc(OC)c1	13.0	-1.1	9.1*	-4.1
CCN(CC)S(=O)(=O)c1cc(NC(=O)COC(=O)CCC(=O)c2cccs2)ccc1C	/	/	7.4	/
COc1ccc(CNC(=O)COC(=O)Cc2ccc(Cl)cc2Cl)cc1	-28.1	-3.8	11.3*	-2.7
SMILES	BB579 growth dn	Phagocytosis inh	RAM inhibit	Yeast life ext
O=C(CCCOc1ccc(Cl)cc1Cl)N/N=C/c1cccc([N+](=O)[O-])c1	-36.2	2.5	5.8	0.2
CC(=O)Nc1ccc(/C=N/NC(=O)CNC(=O)c2ccccc2)cc1	/	/	1.7	/
COc1cccc(C(=O)/C=C/c2ccc(SC)cc2)c1	-31.2	/	9.2*	-24.0
Cc1ccc(OCCSCc2nnc(NC(=O)Nc3cccc(Cl)c3)s2)cc1	-4.2	-5.7	8.4*	5.5
COc1ccc(OCCNS(=O)(=O)c2ccc3oc4ccccc4c3c2)cc1	-35.4	/	4.0	-7.6
COc1ccc(-c2cc(C(=O)Nc3nc4c(C)cccc4s3)c3ccccc3n2)cc1OC	-49.6	-0.7	8.6*	-11.6
COc1ccc(S(=O)(=O)N2c3ccccc3OCC2c2ccccc2)cc1 (configuration not stated)	-19.6	0.2	6.2	-15.1
